Test system: T cell hybridoma HH8
Experiment: Activation of T cell hybridoma HH8 by PT-gluten
Format: cell-based, mouse
Settings: HH8 and DB4, in words
Method in brief: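 Irradiated (8,000 rads) T2DM cells (100,000) retrovirally expressing DQ2 WT or mutant co-cultured 16-24 h with HH8 hybridoma (100,000) and titrated PT-gluten (0.06-3 μg/μl); supernatant IL-2 by mouse IL-2 ELISA. PT-gluten: gluten digested with pepsin (pH 2.0), then trypsin/chymotrypsin (pH 6), 37°C; heat-inactivated; dialysed high-molecular-weight fraction deamidated with guinea pig transglutaminase (100 ug/ml, 1mM CaCl2, 37°C, 2h).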

| Sequence | effect of DM on presentation of the epitope |
| --- | --- |
| PQPELPYPQPQL [α-II-gliadin 62-70] | DM-suppressed epitope |
| QLQPFPQPELPYPQPQS [α-gliadin 57-73 Q65E] | suppressed by DM in endocytic compartments |

— publication PMC3159820 (Journal of immunology (Baltimore, Md. : 1950), 2011)
